Experimental data reported in ChEMBL document CHEMBL1128444 (J Med Chem, 1995).

Experiments:
[1] = biological target: T1, Sodium-dependent serotonin transporter (Rattus norvegicus, UniProt P31652); test: Binding affinity at the Serotonin transporter in rat midbrain by inhibition of 0.5 nM [3H]-paroxetine binding; type: tissue-based
[2] = biological target: T2, Monoamine transporters; serotonin & dopamine (Rattus norvegicus) (UniProt P31652+P23977); test: Ratio of IC50 value against 5-HT to that of DA transporters; type: protein assay
T2 sequence (P23977 whole entry, looked up): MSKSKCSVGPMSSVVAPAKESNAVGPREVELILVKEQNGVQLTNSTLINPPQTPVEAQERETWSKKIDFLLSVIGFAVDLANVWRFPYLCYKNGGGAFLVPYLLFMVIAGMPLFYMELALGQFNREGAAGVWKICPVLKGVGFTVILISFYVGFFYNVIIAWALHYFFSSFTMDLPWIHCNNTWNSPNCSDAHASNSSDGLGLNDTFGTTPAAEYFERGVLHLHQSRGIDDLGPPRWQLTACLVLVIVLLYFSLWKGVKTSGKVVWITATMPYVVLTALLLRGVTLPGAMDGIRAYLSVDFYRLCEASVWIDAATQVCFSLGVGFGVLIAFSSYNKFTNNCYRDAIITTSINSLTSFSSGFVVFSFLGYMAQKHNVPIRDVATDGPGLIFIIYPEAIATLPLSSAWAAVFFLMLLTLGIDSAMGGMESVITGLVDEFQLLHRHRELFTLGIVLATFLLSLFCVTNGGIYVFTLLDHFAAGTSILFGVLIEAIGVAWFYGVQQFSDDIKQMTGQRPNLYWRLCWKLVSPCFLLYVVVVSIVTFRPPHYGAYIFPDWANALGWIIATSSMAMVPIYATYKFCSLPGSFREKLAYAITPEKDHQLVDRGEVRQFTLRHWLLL
T2 sequence (P31652 whole entry, looked up): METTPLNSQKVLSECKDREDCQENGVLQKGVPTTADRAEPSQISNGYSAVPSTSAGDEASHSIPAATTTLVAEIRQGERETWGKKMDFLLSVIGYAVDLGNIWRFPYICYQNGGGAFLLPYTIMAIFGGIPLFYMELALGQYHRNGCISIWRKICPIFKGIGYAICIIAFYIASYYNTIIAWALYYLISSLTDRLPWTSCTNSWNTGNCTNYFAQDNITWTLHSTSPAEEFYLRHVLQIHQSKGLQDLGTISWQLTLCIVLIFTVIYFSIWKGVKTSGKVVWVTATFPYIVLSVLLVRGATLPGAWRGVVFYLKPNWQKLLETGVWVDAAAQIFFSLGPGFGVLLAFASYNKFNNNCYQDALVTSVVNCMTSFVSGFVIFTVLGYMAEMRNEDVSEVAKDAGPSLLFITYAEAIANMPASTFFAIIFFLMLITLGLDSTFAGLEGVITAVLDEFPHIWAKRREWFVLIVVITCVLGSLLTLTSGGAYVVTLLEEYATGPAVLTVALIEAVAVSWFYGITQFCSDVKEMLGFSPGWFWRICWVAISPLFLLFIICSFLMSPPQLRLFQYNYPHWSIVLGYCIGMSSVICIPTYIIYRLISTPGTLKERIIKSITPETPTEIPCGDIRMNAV

[3] = biological target: T3, Norepinephrine transporter (Rattus norvegicus, UniProt Q9WTR4); test: Binding affinity at the Norepinephrine transporter in rat frontal cortex by inhibition of 0.5 nM [3H]nisoxetine binding; type: tissue-based
T3 sequence (Q9WTR4 whole entry): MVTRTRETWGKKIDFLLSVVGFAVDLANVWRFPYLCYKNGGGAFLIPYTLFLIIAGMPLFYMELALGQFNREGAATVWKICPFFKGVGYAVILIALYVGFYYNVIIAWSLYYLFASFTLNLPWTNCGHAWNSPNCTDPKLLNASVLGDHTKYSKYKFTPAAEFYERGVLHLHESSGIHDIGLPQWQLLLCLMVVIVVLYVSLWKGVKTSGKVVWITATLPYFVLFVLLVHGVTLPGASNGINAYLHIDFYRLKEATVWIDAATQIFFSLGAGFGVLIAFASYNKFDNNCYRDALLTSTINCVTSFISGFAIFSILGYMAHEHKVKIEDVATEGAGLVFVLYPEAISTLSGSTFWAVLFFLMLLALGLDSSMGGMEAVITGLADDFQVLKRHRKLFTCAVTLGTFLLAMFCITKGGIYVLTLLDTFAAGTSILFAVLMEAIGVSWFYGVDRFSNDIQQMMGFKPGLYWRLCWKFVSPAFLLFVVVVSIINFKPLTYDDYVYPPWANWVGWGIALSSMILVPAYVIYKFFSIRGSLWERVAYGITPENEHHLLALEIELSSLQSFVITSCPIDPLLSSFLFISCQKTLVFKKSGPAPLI

[4] = biological target: Monoamine transporters; Norepininephrine & dopamine (Rattus norvegicus) (UniProt P23977+Q9WTR4); test: Ratio of IC50 value against NE to that of DA transporters; type: protein assay
Outline: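 Competition binding against 0.5 nM [3H]WIN 35,428 (DA transporter) or 0.5 nM [3H]nisoxetine (NE transporter). The IC50 is the mean ± standard error of three or four experiments, each run in triplicate. Selectivity ratios are NE/DA or 5-HT/DA quotients of the IC50 values.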

[5] = biological target: T4, Sodium-dependent dopamine transporter (Rattus norvegicus, UniProt P23977); test: Binding affinity at the Dopamine transporter in rat striata by inhibition of 0.5 nM [3H]WIN-35428 binding
T4 sequence (P23977 whole entry): as the sequence (P23977 whole entry, looked up) above

[6] = biological target: T3, Norepinephrine transporter; test: Inhibition of [3H]NE uptake by rat frontal cortex Norepinephrine transporter; type: tissue-based
Outline: (§1)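 Rat frontal cortex synaptosomes were used at 10 mg/mL tissue with 5 nM final [3H]norepinephrine and 10 μM pargyline in Krebs phosphate buffer, pH 7.4. Incubation was 3 min at 30 °C, followed by filtration and scintillation counting. Nonspecific uptake was defined with 1 μM desipramine. Three or four experiments were run in triplicate, and Ki was derived by Cheng–Prusoff.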

[7] = biological target: T4, Sodium-dependent dopamine transporter; test: Inhibition of [3H]DA uptake by rat striatal dopamine transporter
Outline: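 Rat striatal crude synaptosomes were prepared from male Sprague–Dawley rats by 0.32 M sucrose homogenisation and centrifugation at 800g then 2000g. Each tube held 1.5 mg tissue, 0.5 nM [3H]dopamine and 10 μM pargyline in Krebs phosphate buffer, pH 7.4, with dextrose and ascorbate. Incubation was 3 min at 30 °C, followed by filtration and scintillation counting. Nonspecific uptake was defined with 1 μM mazindol. Three or four experiments were run in triplicate, and Ki was derived by Cheng–Prusoff.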

[8] = biological target: T1, Sodium-dependent serotonin transporter; test: Ratio of Ki value towards Serotonin transporter to that of dopamine transporter
Outline: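 Rat [3H]uptake into crude synaptosomes in modified Krebs phosphate buffer, pH 7.4, with dextrose, ascorbic acid and 10 μM pargyline, 3 min at 30 °C, filtered and scintillation counted. DA: male Sprague–Dawley striatum, 0.5 nM [3H]dopamine, 1 μM mazindol nonspecific. 5-HT: midbrain, 5 nM [3H]serotonin, 1 μM citalopram nonspecific. Ki by Cheng–Prusoff; 5-HT Ki/DA Ki; 3–4 experiments in triplicate.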

[9] = biological target: T2, Monoamine transporters; serotonin & dopamine (Rattus norvegicus); test: Ratio of IC50 value against Serotonin transporter to that of dopamine transporter; type: protein assay
[10] = biological target: T1, Sodium-dependent serotonin transporter; test: Inhibition of [3H]- 5-HT uptake in Serotonin transporter using serotonin uptake assay in rat midbrain tissue; type: tissue-based
Outline: as §1, with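 “Rat midbrain” for “Rat frontal cortex”, “at 1” for “at 10”, “final [3H]serotonin” for “final [3H]norepinephrine”, “μM citalopram.” for “μM desipramine.”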

T1 sequence (P31652 whole entry): as the sequence (P31652 whole entry, looked up) above

Compound | IC50 [1] [nM] | Ratio [2] | IC50 [3] [nM] | Ratio [4] | IC50 [5] [nM] | Ki [6] [nM] | Ki [7] [nM] | Ki [8] [nM] | Ratio [9] | Ki [10] [nM]
Cc1ccc(C2CC3CCC(C2C(N)=O)N3C)cc1 (configuration not stated) | 6370 | 152 | 4400 | 105 | 41.8 | – | – | – | – | –
CN1C2CCC1C(C(=O)NCO)C(c1ccc(Cl)cc1)C2 (configuration not stated) | – | 48 | 144 | 47 | 2.05 | – | – | – | – | –
CNC(=O)C1C(OC(=O)c2ccccc2)CC2CCC1N2C (configuration not stated) | 44800 | 18 | 4210 | 1.7 | 2420 | – | – | – | – | –
CN1C2CCC1C(C(=O)OC1CC1)C(c1ccc(I)cc1)C2 (configuration not stated) | – | 25 | 102 | 167 | 0.61 | – | – | – | – | –
CC(C)OC(=O)C1C(c2ccc(I)cc2)CC2CCC1N2C (configuration not stated) | 66.8 | 155 | 285 | 662 | 0.43 | 41.2 | 2.79 | 12.5 | – | –
CN1C2CCC1C(C(=O)Oc1ccccc1)C(c1ccc(I)cc1)C2 (configuration not stated) | 184 | – | 3790 | 2580 | 1.5 | 32.7 | 6.85 | – | 123 | 51.6
COC(=O)C1C(c2ccc(I)cc2)CC2CCC1N2C (configuration not stated) | – | – | 36 | 29 | 1.26 | 7.51 | 1.96 | – | 3.3 | 1.74
Cc1ccc(C2CC3CCC(C2C(=O)OC(C)C)N3C)cc1 (configuration not stated) | – | 944 | 1930 | 299 | 6.45 | 73.4 | 15.3 | – | 59.9 | –
CN1C2CCC1C(C(=O)OC/C=C/c1ccccc1)C(OC(=O)c1ccccc1)C2 (configuration not stated) | 368 | 1 | 68900 | 186 | 371 | – | – | – | – | –
Cc1ccc(C2CC3CCC(C2C(=O)Oc2ccccc2)N3C)cc1 (configuration not stated) | – | – | 5830 | 1790 | 3.26 | 278 | 9.13 | – | 7410 | 1540
COC(=O)[C@H]1[C@@H](c2ccc(F)cc2)C[C@H]2CC[C@H]1N2C | 692 | – | – | – | – | 38.6 | – | – | – | 101
CN1C2CCC1C(C(N)=O)C(OC(=O)c1ccccc1)C2 (configuration not stated) | 13700 | 18 | 3980 | 5.3 | 753 | – | – | – | – | –
CC(C)OC(=O)C1C(c2ccc(Cl)cc2)CC2CCC1N2C (configuration not stated) | – | – | 778 | 556 | 1.4 | 250 | 6.04 | – | 1000 | 129
CN1C2CCC1C(C(=O)Oc1ccccc1)C(c1ccc(Cl)cc1)C2 (configuration not stated) | – | – | – | 1490 | – | 242 | 5.25 | – | 1180 | 391
CN1C2CCC1C(C(N)=O)C(c1ccc(Cl)cc1)C2 (configuration not stated) | 1620 | 141 | 4270 | 371 | 11.5 | – | – | – | – | –
COC(=O)C1C(c2ccc(Cl)cc2)CC2CCC1N2C (configuration not stated) | – | – | – | – | – | – | 3.68 | – | – | 5
